Published values pooled from the literature.
Each line is one published result; the experiments were not run side by side.
Target: Ephrin type-A receptor 2 (EPHA2, Homo sapiens, UniProt P29317)

O=C(NCC1CCOCC1)c1n[nH]cc1NC(=O)c1c(F)cccc1F gave a remaining binding of 100% (binding; competition with immobilised ligand; 1 µM).
With CN(C)c1nccc(-c2cnc3ncccn23)n1 the remaining binding was 100% (binding; 1 µM).
For Cc1cc(C)c(-n2ccn3nc(-c4cccnc4)cc23)cc1NC(=O)c1cc(C#N)cc(S(F)(F)(F)(F)F)c1, the remaining binding was 79.6% (cell-free assay; competition with immobilised ligand; 0.1 µM).
With N[C@@H]1CCN(c2nccc(-c3cnn4ncccc34)n2)C1 the remaining binding was 100% (binding; 1 µM).
Cc1nc(C2CCN(C(=O)c3ccc(OC(F)(F)F)cc3N)CC2)c2ncc(N3CCN(C)CC3)cc2n1 has a remaining binding of 100% (cell-free assay; competition with immobilised ligand; 1 µM).
c1cncc(-c2cccc(Nc3nccc(NC4CCCCC4)n3)c2)c1 gave a remaining binding of 83% (binding; competition with immobilised ligand; 10 µM).
COc1cnc(Nc2cccc(S(N)(=O)=O)c2)nc1N1CCN(c2ccccc2)C(=O)C1 has a remaining binding of 99% (binding; competition with immobilised ligand; 1 µM).
The remaining binding of O=C(c1ccc(Nc2ncc(Cl)c(-c3cc4ccccc4s3)n2)cc1)N1CCC(N2CCCC2)CC1 is reported as 60% (binding; competition with immobilised ligand; 1 µM).
The remaining binding of F[C@@H]1CCN(c2nccc(-c3cnn4ncccc34)n2)C1 is reported as 100% (binding; 1 µM).
The remaining binding of CCOCCn1cc(C(=O)Nc2ccc(-n3nc(-c4cccnc4)cc3C(F)(F)F)cn2)ccc1=O is reported as 93% (cell-free assay; competition with immobilised ligand; 1 µM).
CNC(=O)[C@@H]1CC[C@@H](n2c(-c3ccc4cnccc4c3)nc3ccc(C(=O)NCc4cccc(C(N)=O)c4)cc32)C1 has a remaining binding of 98% (binding; competition with immobilised ligand; 1 µM).
O=C(NCCCN1CCOCC1)c1ccc(Nc2ncc(Cl)c(-c3ccc(Cl)s3)n2)cc1 gave a remaining binding of 100% (binding; competition with immobilised ligand; 1 µM).
The remaining binding of Cc1cnn2ncc(-c3ccnc(N(C)C)n3)c2c1 is reported as 95% (binding; 1 µM).
Nc1cnc(N2CCc3cc(S(=O)(=O)Nc4c(F)cc(Cl)cc4F)cc(N4CCCC4=O)c32)nc1 gave a remaining binding of 100% (cell-free assay; competition with immobilised ligand; 1 µM).
With COc1ncc2cc3ccccc3nc2c1C#N the remaining binding was 96% (cell-free assay; competition with immobilised ligand; 5 µM).
The remaining binding of CN(C)C(=O)Cn1cc(-c2nc([C@@](C)(c3ccc(-c4cnc(N)nc4)cc3)C3CC3)no2)cn1 is reported as 100% (cell-free assay; competition with immobilised ligand; 1 µM).
For COc1ccnn2ncc(-c3ccnc(N(C)C)n3)c12, the remaining binding was 100% (binding; 1 µM).
Cc1cnc(Nc2ccc(C(=O)N3CCC(N4CCCC4)CC3)cc2)nc1-c1cc2ccccc2s1 gave a remaining binding of 26% (binding; competition with immobilised ligand; 1 µM).
CO[C@@H](C)c1c(Nc2ccc([C@H](N(C)C(=O)C3CCS(=O)(=O)CC3)C(F)(F)F)cc2)cnc2cc(Cl)nn12 gave a remaining binding of 100% (cell-free assay; competition with immobilised ligand; 1 µM).
For FC(F)(F)Oc1cccc(-c2cnc3ccc(-c4ccncc4)nn23)c1, the remaining binding was 80% (cell-free assay; competition with immobilised ligand; 5 µM).
The remaining binding of c1cnn2ncc(-c3ccnc(N4CCC45COC5)n3)c2c1 is reported as 94% (binding; 1 µM).
C=CC(=O)N1CCC(C(=O)NCC(=O)N2CCN(c3nc(-c4cnc(N)nc4C(F)F)nc(N4CCOCC4)n3)CC2)CC1 has a remaining binding of 95% (binding; competition with immobilised ligand; 1 µM).
The remaining binding of C[C@@H]1CN(c2ccc3ncc(-c4ccc5[nH]nc(C6CC6)c5c4)n3n2)C[C@H](C)O1 is reported as 100% (binding; competition with immobilised ligand; 0.5 µM).
For Nc1ncc2c(n1)-c1c([nH]c3ccc(C#CC4CC4)cc13)CCCC2, the remaining binding was 100% (binding; competition with immobilised ligand; 1 µM).
With C[C@@H]1CCN(c2nccc(-c3cnn4ncccc34)n2)C1 the remaining binding was 93% (binding; 1 µM).
For NS(=O)(=O)c1cc(NC(=O)Cc2ccccc2)ccc1Oc1cccc(Cl)c1, the remaining binding was 91% (cell-free assay; competition with immobilised ligand; 1 µM).
